This is a sample that favours compounds with a hit; in the whole collection about 1.4% have one here.
ATG4B inhibitor: ATG4B protease inhibitors, primary screen, biochemical, fluorescence, uHTS. Cysteine protease ATG4B (Homo sapiens), Q9Y4P1. ATG4B cleavage of LC3-PLA2, NBD-HPC fluorescence, 1 h. inhibition, % at 8.33 µM. 340,000 compounds, 0.51% hits. AID 504462, 2011; in the data active means inhibition above about 40%
Target sequence (Q9Y4P1 whole entry, looked up): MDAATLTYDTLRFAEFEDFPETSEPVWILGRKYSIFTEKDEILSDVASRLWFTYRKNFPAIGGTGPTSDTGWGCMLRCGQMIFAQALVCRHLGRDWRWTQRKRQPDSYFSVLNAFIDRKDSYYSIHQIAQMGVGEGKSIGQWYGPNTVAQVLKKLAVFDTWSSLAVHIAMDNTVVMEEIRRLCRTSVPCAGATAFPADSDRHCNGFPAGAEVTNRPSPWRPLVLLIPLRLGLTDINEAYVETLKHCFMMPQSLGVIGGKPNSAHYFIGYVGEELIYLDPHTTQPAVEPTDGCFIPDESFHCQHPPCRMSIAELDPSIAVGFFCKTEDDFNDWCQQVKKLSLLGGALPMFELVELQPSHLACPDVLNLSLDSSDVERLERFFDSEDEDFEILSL
Diaphorase inh: diaphorase inhibitors and chemical oxidizers, primary screen, counter-screen for diaphorase-coupled primary assays, biochemical, uHTS, resorufin fluorescence. diaphorase resazurin-to-resorufin fluorescence, NADH, 16 min; bacterial (C. kluyveri) enzyme, not human. inhibition, % at 20 µM. 190,000 compounds, 0.69% hits;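 active means primary screen inhibition at 20 µM above a set limit, cut at about 50% in these data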;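 further: plate controls were DMSO with full reaction for no effect and wells lacking NADH for full effect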
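Test system: bacterial diaphorase enzyme (C. kluyveri); Quantity: 0.14 U/mL diaphorase, enzyme working solution; Times: reaction incubation of 16 min at room temperature; Measured by: fluorescence of resorufin formed from resazurin, Ex 544/Em 590 nm; Benchmarks: positive control minus NADH, DMSO neutral control.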
Diaph act CS: compounds boosting diaphorase resazurin reduction – biochemical, uHTS, resorufin fluorescence, counter-screen for diaphorase-coupled primary assays, primary screen; Diaphorase/resazurin coupled assay, 16 min; active compounds read high; 1 = vehicle wells, 0 = NADH-free wells; activation factor at 20 µM; 190,000 compounds, 0.005% hits;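 active means diaphorase activity raised at least twofold by the compound at 20 µM; inactive means activation factor below 2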
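Material: purified diaphorase enzyme from Clostridium kluyveri; Also added: 0.114 mM NADH and 0.1 mM resazurin, final amounts; Doses: single compound dose of 20 µM, 1% DMSO final; Times: 16 min enzyme reaction, ambient temperature; Detection: resorufin fluorescence, excitation 544 nm, emission 590 nm; Measure: increased resorufin signal from activators or reducing compounds.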
CTSL1 counter: Fasciola hepatica cathepsin L1 inhibitors, primary screen, counter-screen for PFM18AAP inhibitor project, biochemical, QFRET, fluorogenic peptide substrate | recombinant F. hepatica cathepsin L1, Z-Leu-Arg-MCA fluorescence | inhibition, % at 5.96 µM | 300,000 compounds, 0.49% hits;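 active means inhibition above the mean of all tested compounds plus 3 SD, set per screening campaign, cut at about 17% in these data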;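 further: 0% = plate median of test compound wells and 100% = 1 µM Z-Phe-Ala-diazomethylketone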
HKDC1 inh: HKDC1 hexokinase inhibitors, primary screen, biochemical, fluorescence, uHTS | Q2TB90 | recombinant HKDC1, G6PDH/diaphorase resazurin coupled fluorescence | inhibition, % at 20 µM | 340,000 compounds, 0.16% hits | AID 493160, 2011;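 active means inhibition above about 35% when tested at 20 µM, limit read from the data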;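 further: plate controls were DMSO wells with enzyme for no effect and DMSO wells lacking enzyme for full effect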
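Test system: Recombinant HKDC1 (HK5) hexokinase enzyme, produced in-house | Input: HKDC1 at 5 µg/mL | Buffer or medium: Tris pH 8.0 buffer with MgCl2, Tween-20, BSA, BME | Schedule: 90 min reaction incubation at room temperature, dark | Technique: Resazurin-to-resorufin fluorescence via G6PDH and diaphorase coupling, 525/613 nm | Controls: DMSO wells with and without enzyme mix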
Starred values were filed as active, the others as inactive; . = no result given.

SMILES	ATG4B inhibitor	Diaphorase inh	Diaph act CS	CTSL1 counter	HKDC1 inh
COCC1CCN(C(=O)c2cc(COc3ccccc3SC)on2)C1 (stereo not given)	18	.	.	1	-1
COc1cc2[nH]c(=O)n(CCCC(=O)N3CC=C(c4ccccc4)CC3)c(=O)c2cc1OC	6	58*	0.4	12	2
O=C(Cc1ccccc1)NC1(O)C(=O)c2ccccc2C1=O	-5	.	.	34*	-5
Cc1ccc(C(C(=O)NCC2CCCO2)N(C(=O)c2snc(C(N)=O)c2N)c2ccccc2F)o1 (stereo not given)	-10	.	.	19*	-5
Cc1ccc(C(=O)c2cn[nH]c2-c2ccccc2O)cc1	-3	12	0.9	0	-4
Cc1cccc(N(C(=O)c2csnn2)C(C(=O)NCc2ccccc2)c2ccc(C)o2)c1 (stereo not given)	2	.	.	3	2
Cc1ccc(/C=C/C(=O)NC2CCCCCCC2)o1	-8	20	0.8	74*	3
O=C(COc1ccccc1)N1CCN(S(=O)(=O)c2cccs2)CC1	-4	14	0.9	19*	0
Cc1cccc(OC(=O)NCCOC(=O)N(O)c2ccc(Cl)cc2)c1	1	17	0.8	19*	0
COc1ccc(C(=O)NCCOc2ccccc2Cl)c(OC)c1OC	3	.	.	1	3
CC1(c2nnc(Cc3ccccc3)o2)CC(c2ccccc2[N+](=O)[O-])=NO1 (stereo not given)	0	.	.	3	9
CC(C)NC(=O)NC(=O)CN1c2cccc3cccc(c23)S1(=O)=O	-3	.	.	4	10
COc1ccc(S(=O)(=O)N2CCCCCC2)cc1C(=O)OCC(=O)NC(N)=O	6	11	0.9	0	2
Cc1cc2nc3c(=O)[nH]c(=O)[nH]c3nc2c([N+](=O)[O-])c1N	-7	65*	0.3	.	26
CC(=O)C1=C(c2ccc(Br)cc2)C(=O)c2ccccc2C1=O	29	62*	0.4	-3	83*
COc1ccc(C)cc1NC(=O)C(OC(=O)CNC(=O)c1cccc(F)c1)c1ccccc1 (stereo not given)	-10	16	0.8	29*	6
CCOc1ccc(NC(=O)C(c2ccccn2)N(C(=O)CCl)c2ccc(OCC)cc2)cc1 (stereo not given)	11	54*	0.5	-2	-5
Cc1cc2c(cc1C)C(=O)C(Br)=C(N)C2=O	-1	.	.	.	9
CC(=O)NCc1nnc2c3ccccc3c(-c3ccccc3)nn12	-2	10	0.9	-1	-2
CCCCN(CC)C(=O)C1CCC(CNS(=O)(=O)c2cccc3nsnc23)CC1 (stereo not given)	4	.	.	0	-5
Cc1ccc(NC(=O)CN2C(=O)S/C(=C/c3ccc(-c4cccc(C(=O)O)c4)o3)C2=O)cc1	4	57*	0.4	.	29
NS(=O)(=O)c1ccc(CCNC(=O)COC(=O)C2COc3ccccc3O2)cc1 (stereo not given)	1	.	.	.	-6
O=[N+]([O-])c1cccc(-c2ccc(CN3CCCCC3)o2)c1	-4	.	.	1	2
O=C(NCC(=O)N1CCN(c2ccccc2F)CC1)c1ccc(Br)o1	-3	.	.	3	-3
O=C(/C=C/c1ccc(Cl)cc1)c1ccc([N+](=O)[O-])o1	5	.	.	2	54*
O=C(NC1CCCCC1)C(c1ccncc1)N(Cc1ccc(F)cc1)C(=O)c1ccccn1 (stereo not given)	-8	.	.	-1	0
COc1ccc(CNC(=O)[C@@H](NC(=O)C2CCN(S(=O)(=O)c3ccc(C)cc3)CC2)C(C)C)cc1OC	11	.	.	1	2
CCOC(=O)c1sc2nc(C(C)C)c3c(c2c1N)CC(C)(C)OC3	8	55*	0.5	0	0
Cc1cnc(CN(C)C(=O)c2ccc3oc(Cc4ccc(Cl)cc4)nc3c2)[nH]1	-6	.	.	-2	-1
C#CCOCCOCCOCCNc1nc(N2CCN(C(=O)[C@H]([C@@H](C)CC)n3cc([C@@H](N)CC(C)C)nn3)CC2)nc(N2CCN(C(=O)[C@H]([C@@H](C)CC)n3cc([C@@H](N)CC(C)C)nn3)CC2)n1	-19	6	0.9	25*	-9
